Laboratory results taken from ChEMBL document CHEMBL1140069, “In vitro antifungal activity of polyfunctionalized 2-(hetero)arylquinolines prepared through imino Diels-Alder reactions” (2008).
Converted amounts (≈) assume the structure as drawn.

Legend:
Assay type in all cases: functional
Cryptococcus neoformans [1] = assay: Antimicrobial activity against Cryptococcus neoformans IM 972724 isolate at 12.5 ug/ml after 48 hrs
In short: (§1)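 Clinical Cryptococcus isolates kept on Sabouraud-dextrose agar slopes; inoculum 1–5 × 10³ CFU/mL. Quinoline DMSO stocks were diluted in RPMI-1640 to final 100–6.25 µg/mL, with DMSO ≤2%. An equal volume of inoculum was added (200 µL per well). Run in triplicate.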

Cryptococcus neoformans [2] = assay: Antimicrobial activity against Cryptococcus neoformans IM 983040 isolate at 12.5 ug/ml after 48 hrs; in short: as §1
Candida albicans [3] = assay: Antimicrobial activity against Candida albicans ATCC 10231 at 50 ug/ml after 24 hrs; settings: ATCC 10231, 24 h
In short: (§2)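 Growth-inhibition microplate test. Strains are grown on Sabouraud-chloramphenicol agar for 48 h at 30 °C, and inoculum is added to RPMI-1640 containing compound at a final 100–6.25, with DMSO ≤2%. Each strain has a growth control (same DMSO, no compound) and a sterility control.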

Cryptococcus neoformans [4] = assay: Antimicrobial activity against Cryptococcus neoformans IM 042074 isolate at 25 ug/ml after 48 hrs
In short: (§3)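 Percent growth inhibition in 96-well microplates. Compound stocks in DMSO (≤2%) were diluted in RPMI-1640 to final 100–6.25 µg/mL, and 100 µL inoculum was added (final 200 µL). Controls were a growth well (inoculum with matching DMSO, no compound) and a sterility well (no inoculum). Inhibition was calculated against growth and sterility wells.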

Cryptococcus neoformans [5] = assay: Antimicrobial activity against Cryptococcus neoformans ATCC 32264 at 100 ug/ml after 48 hrs; settings: ATCC 32264, 48 h; in short: as §3
Cryptococcus neoformans [6] = assay: Antimicrobial activity against Cryptococcus neoformans IM 972751 isolate at 25 ug/ml after 48 hrs; in short: as §1
Candida albicans [7] = assay: Antimicrobial activity against Candida albicans ATCC 10231 at 25 ug/ml after 24 hrs; settings: ATCC 10231, 24 h; in short: as §2
Cryptococcus neoformans [8] = assay: Antimicrobial activity against Cryptococcus neoformans IM 031631 isolate at 100 ug/ml after 48 hrs; in short: as §3
Cryptococcus neoformans [9] = assay: Antimicrobial activity against Cryptococcus neoformans IM 972751 isolate at 100 ug/ml after 48 hrs; in short: as §1
Cryptococcus neoformans [10] = assay: Antimicrobial activity against Cryptococcus neoformans IM 031706 isolate at 25 ug/ml after 48 hrs; in short: as §3
Cryptococcus neoformans [11] = assay: Antimicrobial activity against Cryptococcus neoformans IM 983040 isolate at 100 ug/ml after 48 hrs; in short: as §1
Cryptococcus neoformans [12] = assay: Antimicrobial activity against Cryptococcus neoformans IM 972724 isolate at 100 ug/ml after 48 hrs; in short: as §1
Cryptococcus neoformans [13] = assay: Antimicrobial activity against Cryptococcus neoformans IM 983036 isolate at 25 ug/ml after 48 hrs; in short: as §1
Cryptococcus neoformans [14] = assay: Antimicrobial activity against Cryptococcus neoformans IM 983040 isolate at 6.25 ug/ml after 48 hrs; in short: as §1
Cryptococcus neoformans [15] = assay: Antimicrobial activity against Cryptococcus neoformans IM 031706 isolate at 100 ug/ml after 48 hrs; in short: as §3
Cryptococcus neoformans [16] = assay: Antimicrobial activity against Cryptococcus neoformans IM 961951 isolate at 12.5 ug/ml after 48 hrs; in short: as §3
Cryptococcus neoformans [17] = assay: Antimicrobial activity against Cryptococcus neoformans IM 052470 isolate at 12.5 ug/ml after 48 hrs; in short: as §3
Cryptococcus neoformans [18] = assay: Antimicrobial activity against Cryptococcus neoformans IM 00319 isolate at 25 ug/ml after 48 hrs; in short: as §3
Cryptococcus neoformans [19] = assay: Antimicrobial activity against Cryptococcus neoformans IM 031706 isolate at 12.5 ug/ml after 48 hrs; in short: as §3
Cryptococcus neoformans [20] = assay: Antimicrobial activity against Cryptococcus neoformans IM 961951 isolate at 50 ug/ml after 48 hrs; in short: as §1
Cryptococcus neoformans [21] = assay: Antimicrobial activity against Cryptococcus neoformans IM 972751 isolate at 12.5 ug/ml after 48 hrs; in short: as §1
Cryptococcus neoformans [22] = assay: Antimicrobial activity against Cryptococcus neoformans IM 961951 isolate at 6.25 ug/ml after 48 hrs; in short: as §1
Candida albicans [23] = assay: Antimicrobial activity against Candida albicans ATCC 10231 at 6.25 ug/ml after 24 hrs; settings: ATCC 10231, 24 h; in short: as §2
Cryptococcus neoformans [24] = assay: Antimicrobial activity against Cryptococcus neoformans IM 052470 isolate at 6.25 ug/ml after 48 hrs; in short: as §3
Cryptococcus neoformans [25] = assay: Antimicrobial activity against Cryptococcus neoformans IM 042074 isolate at 50 ug/ml after 48 hrs; in short: as §3
Cryptococcus neoformans [26] = assay: Antimicrobial activity against Cryptococcus neoformans IM 983036 isolate at 100 ug/ml after 48 hrs; in short: as §1
Cryptococcus neoformans [27] = assay: Antimicrobial activity against Cryptococcus neoformans IM 972724 isolate at 50 ug/ml after 48 hrs; in short: as §1
Cryptococcus neoformans [28] = assay: Antimicrobial activity against Cryptococcus neoformans IM 052470 isolate at 25 ug/ml after 48 hrs; in short: as §3
Cryptococcus neoformans [29] = assay: Antimicrobial activity against Cryptococcus neoformans ATCC 32264 at 50 ug/ml after 48 hrs; settings: ATCC 32264, 48 h; in short: as §3
Aspergillus fumigatus = assay: Antifungal activity against Aspergillus fumigatus ATTC 26934 after 48 hrs by broth microdilution technique
In short: (§4)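 CLSI broth microdilution: M-27 A2 for yeasts and M-38 A for filamentous fungi. Medium is RPMI-1640 buffered to pH 7.0 with MOPS. Compound is diluted twofold from 250 to 0.98, final DMSO ≤2%. Inoculum is 1–5 × 10³ CFU/mL. Plates are incubated at 35 °C in a moist, dark chamber and read visually at 48 h. MIC100 is the lowest concentration giving total growth inhibition versus drug-free control.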

Cryptococcus neoformans [30] = assay: Antimicrobial activity against Cryptococcus neoformans ATCC 32264 at 12.5 ug/ml after 48 hrs; settings: ATCC 32264, 48 h; in short: as §3
Cryptococcus neoformans [31] = assay: Antimicrobial activity against Cryptococcus neoformans IM 00319 isolate at 6.25 ug/ml after 48 hrs; in short: as §3
Cryptococcus neoformans [32] = assay: Antimicrobial activity against Cryptococcus neoformans IM 00319 isolate at 50 ug/ml after 48 hrs; in short: as §3
Cryptococcus neoformans [33] = assay: Antimicrobial activity against Cryptococcus neoformans IM 972724 isolate at 6.25 ug/ml after 48 hrs; in short: as §1
Cryptococcus neoformans [34] = assay: Antimicrobial activity against Cryptococcus neoformans IM 972724 isolate at 25 ug/ml after 48 hrs; in short: as §1
Candida albicans [35] = assay: Antimicrobial activity against Candida albicans ATCC 10231 at 12.5 ug/ml after 24 hrs; settings: ATCC 10231, 24 h; in short: as §2
Cryptococcus neoformans [36] = assay: Antimicrobial activity against Cryptococcus neoformans IM 052470 isolate at 50 ug/ml after 48 hrs; in short: as §3
Cryptococcus neoformans [37] = assay: Antimicrobial activity against Cryptococcus neoformans IM 983040 isolate at 25 ug/ml after 48 hrs; in short: as §1
Cryptococcus neoformans [38] = assay: Antimicrobial activity against Cryptococcus neoformans IM 031631 isolate at 12.5 ug/ml after 48 hrs; in short: as §3
Cryptococcus neoformans [39] = assay: Antimicrobial activity against Cryptococcus neoformans IM 983036 isolate at 12.5 ug/ml after 48 hrs; in short: as §1
Candida albicans [40] = assay: Antifungal activity against Candida albicans ATCC 10231 after 48 hrs by broth microdilution technique; settings: ATCC 10231, 48 h; in short: as §4
[41] = system: Trichophyton mentagrophytes; assay: Antifungal activity against Trichophyton mentagrophytes ATCC 9972 after 48 hrs by broth microdilution technique; settings: ATCC 9972, 48 h; in short: as §4
Aspergillus flavus = assay: Antifungal activity against Aspergillus flavus ATCC 9170 after 48 hrs by broth microdilution technique; settings: ATCC 9170, 48 h; in short: as §4

MIC (Aspergillus fumigatus): 50 µg/mL (≈ 242 µM)
MIC (Candida albicans [40]): 100 µg/mL (≈ 485 µM)
MIC [41]: 50 µg/mL (≈ 242 µM)
MIC (Aspergillus flavus): 50 µg/mL (≈ 242 µM)
SMILES: c1ccc2nc(-c3ccncc3)ccc2c1
inhibition at 12.5 µg/mL (Cryptococcus neoformans [1]): 0%
inhibition at 12.5 µg/mL (Cryptococcus neoformans [2]): 0%
inhibition at 50 µg/mL (Candida albicans [3]): 73%
inhibition at 25 µg/mL (Cryptococcus neoformans [4]): 87%
inhibition at 100 µg/mL (Cryptococcus neoformans [5]): 100%
inhibition at 25 µg/mL (Cryptococcus neoformans [6]): 9%
inhibition at 25 µg/mL (Candida albicans [7]): 63%
inhibition at 100 µg/mL (Cryptococcus neoformans [8]): 100%
inhibition at 100 µg/mL (Cryptococcus neoformans [9]): 98%
inhibition at 25 µg/mL (Cryptococcus neoformans [10]): 57%
inhibition at 100 µg/mL (Cryptococcus neoformans [11]): 45%
inhibition at 100 µg/mL (Cryptococcus neoformans [12]): 74%
inhibition at 25 µg/mL (Cryptococcus neoformans [13]): 45%
inhibition at 6.25 µg/mL (Cryptococcus neoformans [14]): 0%
inhibition at 100 µg/mL (Cryptococcus neoformans [15]): 100%
inhibition at 12.5 µg/mL (Cryptococcus neoformans [16]): 34%
inhibition at 12.5 µg/mL (Cryptococcus neoformans [17]): 24%
inhibition at 25 µg/mL (Cryptococcus neoformans [18]): 52%
inhibition at 12.5 µg/mL (Cryptococcus neoformans [19]): 41%
inhibition at 50 µg/mL (Cryptococcus neoformans [20]): 89%
inhibition at 12.5 µg/mL (Cryptococcus neoformans [21]): 0%
inhibition at 6.25 µg/mL (Cryptococcus neoformans [22]): 4%
inhibition at 6.25 µg/mL (Candida albicans [23]): 19%
inhibition at 6.25 µg/mL (Cryptococcus neoformans [24]): 0%
inhibition at 50 µg/mL (Cryptococcus neoformans [25]): 87%
inhibition at 100 µg/mL (Cryptococcus neoformans [26]): 79%
inhibition at 50 µg/mL (Cryptococcus neoformans [27]): 23%
inhibition at 25 µg/mL (Cryptococcus neoformans [28]): 53%
inhibition at 50 µg/mL (Cryptococcus neoformans [29]): 100%
inhibition at 12.5 µg/mL (Cryptococcus neoformans [30]): 90%
inhibition at 6.25 µg/mL (Cryptococcus neoformans [31]): 12%
inhibition at 50 µg/mL (Cryptococcus neoformans [32]): 80%
inhibition at 6.25 µg/mL (Cryptococcus neoformans [33]): 0%
inhibition at 25 µg/mL (Cryptococcus neoformans [34]): 8%
inhibition at 12.5 µg/mL (Candida albicans [35]): 41%
inhibition at 50 µg/mL (Cryptococcus neoformans [36]): 75%
inhibition at 25 µg/mL (Cryptococcus neoformans [37]): 12%
inhibition at 12.5 µg/mL (Cryptococcus neoformans [38]): 36%
inhibition at 12.5 µg/mL (Cryptococcus neoformans [39]): 20%
